Experimental data reported in ChEMBL document CHEMBL1122849, “Synthesis and properties of bis(2,2-dimethylaziridinyl)phosphinic amides: a series of new antineoplastic agents” (1985).
Several values for one entry are separate records, joined by “and”; a condition that tells them apart may be missing. Equal values may be shown once.

Legend:
[1] = tested on: Colon 26; assay: Antitumor activity against C26 implants through intraperitoneal route along with the optimal dose of 80 mg/kg through intraperitoneal injection on 1,4 days; assay type: functional, Mus musculus
[2] = tested on: M109; assay: Antitumor activity against M109 implants through subcutaneous route along with the optimal dose of 70 mg/kg through intraperitoneal route on 1,4 days; assay type: functional, Mus musculus
[3] = tested on: M109; assay: Antitumor activity against M109 implants through subcutaneous route along with the optimal dose of 70 mg/kg through intravenously route on 1,4 days; assay type: functional, Mus musculus; settings: route intravenous
[4] = tested on: B16; assay: (§1) Compound was evaluated for the antineoplastic activity on B16 Melanoma cells at the optimal dose of 40 mg/kg through intraperitoneal route on days 1,5,9; assay type: functional, Mus musculus
[5] = species: Mus musculus; assay: Tumor free mice out of 8 surviving to day 60 or beyond was determined; assay type: functional
Summary of the method: (§2)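 Surviving mice were autopsied when the experiment ended. A mouse was scored cured if tumor-free with no visible disease at day 30 (P388, L1210) or day 60 (B16, C26, M109). Groups held 6, 10 or 8 mice.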

[6] = tested on: P388; assay: Compound was evaluated for the antineoplastic activity against P388 leukemia at an optimal dose of 256 mg/kg administered intraperitoneally; assay type: functional, Mus musculus; settings: route intraperitoneal
[7] = tested on: B16; assay: Compound was evaluated for the antineoplastic activity on B16 Melanoma cells at the optimal dose of 50 mg/kg through intraperitoneal route on days 1,5,9; assay type: functional, Mus musculus
[8] = tested on: M109; assay: Antitumor activity against M109 implants through intraperitoneal route along with the optimal dose of 150 mg/kg through intraperitoneal route on 1,4 days; assay type: functional, Mus musculus
[9] = tested on: B16; assay: as §1; assay type: functional, Mus musculus; remark: listed apart in the source
[10] = tested on: Colon 26; assay: Antitumor activity against C26 implants through subcutaneous route along with the optimal dose of 50 mg/kg through intraperitoneal injection on 1,4 days; assay type: functional, Mus musculus
[11] = species: Mus musculus; assay: Tumor free mice out of 10 surviving to day 60 was determined; assay type: functional; summary of the method: as §2
[12] = tested on: L1210; assay: Compound was evaluated for the antineoplastic activity on L1210 leukemia cell line at the optimal dose of 60 mg/kg administered intraperitoneally on day 1 following intraperitoneal implant of 10e 6 L1210 cells, in six mice; assay type: functional, Mus musculus
[13] = tested on: Colon 26; assay: Antitumor activity against C26 implants through intraperitoneal route along with the optimal dose of 120 mg/kg through intraperitoneal injection on 1,4 days; assay type: functional, Mus musculus
[14] = tested on: B16; assay: Compound was evaluated for the antineoplastic activity on B16 Melanoma cells at the optimal dose of 120 mg/kg through intraperitoneal route on days 1,5,9; assay type: functional, Mus musculus
[15] = tested on: B16; assay: Compound was evaluated for the antineoplastic activity on B16 Melanoma cells at the optimal dose of 80 mg/kg through intraperitoneal route on days 1,5,9; assay type: functional, Mus musculus
[16] = tested on: B16; assay: Compound was evaluated for the antineoplastic activity on B16 Melanoma cells at the optimal dose of 100 mg/kg through intraperitoneal route on days 1,5,9; assay type: functional, Mus musculus
[17] = tested on: L1210; assay: Compound was evaluated for the antineoplastic activity on L1210 leukemia cell line at the optimal dose of 180 mg/kg administered intraperitoneally on day 1 following intraperitoneal implant of 10e 6 L1210 cells, in six mice.9; assay type: functional, Mus musculus
[18] = tested on: B16; assay: Compound was evaluated for the antineoplastic activity on B16 Melanoma cells at the optimal dose of 60 mg/kg through intraperitoneal route on days 1,5,9; assay type: functional, Mus musculus
[19] = tested on: Colon 26; assay: Antitumor activity against C26 implants through subcutaneous route along with the optimal dose of 60 mg/kg through intraperitoneal injection on 1,4 days; assay type: functional, Mus musculus
[20] = tested on: P388; assay: Compound was evaluated for the antineoplastic activity against P388 leukemia at an optimal dose of 128 mg/kg administered intraperitoneally; assay type: functional, Mus musculus; settings: route intraperitoneal
[21] = tested on: B16; assay: Compound was evaluated for the antineoplastic activity on B16 Melanoma cells at the optimal dose of 10 mg/kg through intraperitoneal route on days 1,5,9; assay type: functional, Mus musculus
[22] = species: Mus musculus; assay: Tumor free mice out of 6 surviving to day 30 or beyond was determined; assay type: functional; summary of the method: as §2
[23] = tested on: Colon 26; assay: Antitumor activity against C26 implants through subcutaneous route along with the optimal dose of 25 mg/kg through intraperitoneal injection on 1,4 days; assay type: functional, Mus musculus
[24] = tested on: Colon 26; assay: Antitumor activity against C26 implants through intraperitoneal route along with the optimal dose of 60 mg/kg through intraperitoneal injection on 1,4 days; assay type: functional, Mus musculus
[25] = tested on: L1210; assay: Compound was evaluated for the antineoplastic activity on L1210 leukemia cell line at the optimal dose of 180 mg/kg administered intraperitoneally on day 1 following intraperitoneal implant of 10e 6 L1210 cells, in six mice; assay type: functional, Mus musculus
[26] = tested on: B16; assay: Compound was evaluated for the antineoplastic activity on B16 Melanoma cells at the optimal dose of 36 mg/kg through intraperitoneal route on days 1,5, 9; assay type: functional, Mus musculus
[27] = tested on: B16; assay: Compound was evaluated for the antineoplastic activity on B16 Melanoma cells at the optimal dose of 18 mg/kg through intraperitoneal route on days 1,5, 9; assay type: functional, Mus musculus
[28] = tested on: B16; assay: Compound was evaluated for the antineoplastic activity on B16 Melanoma cells at the optimal dose of 24 mg/kg through intraperitoneal route on days 1,5,9; assay type: functional, Mus musculus
[29] = tested on: Colon 26; assay: Antitumor activity against C26 implants through intraperitoneal route along with the optimal dose of 120 mg/kg through intraperitoneal injection on 5,8 days; assay type: functional, Mus musculus
[30] = tested on: P388; assay: Compound was evaluated for the antineoplastic activity against P388 leukemia at an optimal dose of 80 mg/kg administered intraperitoneally; assay type: functional, Mus musculus; settings: route intraperitoneal
[31] = tested on: Colon 26; assay: Antitumor activity against C26 implants through subcutaneous route along with the optimal dose of 120 mg/kg through intraperitoneal injection on 5,8 days; assay type: functional, Mus musculus
[32] = tested on: M109; assay: Antitumor activity against M109 implants through subcutaneous route along with the optimal dose of 100 mg/kg through intraperitoneal route on 1,4 days; assay type: functional, Mus musculus
[33] = tested on: P388; assay: Compound was evaluated for the antineoplastic activity against P388 leukemia at an optimal dose of 100 mg/kg administered intraperitoneally; assay type: functional, Mus musculus; settings: route intraperitoneal
[34] = tested on: B16; assay: Compound was evaluated for the antineoplastic activity on B16 Melanoma cells at the optimal dose of 160 mg/kg through intraperitoneal route on days 1,5,9; assay type: functional, Mus musculus
[35] = tested on: Colon 26; assay: Antitumor activity against C26 implants through intraperitoneal route along with the optimal dose of 50 mg/kg through intraperitoneal injection on 1,4 days; assay type: functional, Mus musculus
[36] = tested on: P388; assay: Compound was evaluated for the antineoplastic activity against P388 leukemia at an optimal dose of 64 mg/kg administered intraperitoneally; assay type: functional, Mus musculus; settings: route intraperitoneal

For CC1(C)CN1P(N)(=O)N1CC1(C)C (stereo not drawn), the T/C [1] was 221%, the T/C [2] was 99% and the T/C [3] was 104%. The T/C [4] was 214%, the Survivors [5] was 3 and 2 and the T/C [6] was 206%. It also gave a T/C [7] of 123%, a T/C [8] of 157% and a T/C [9] of 110%. For the same molecule, the T/C [10] was 127%, the Survivors [11] was 3 and 2 and the T/C [12] was 164%. For the same molecule, the T/C [13] was 190%, the T/C ([14]; 120 mg/kg) was 191% and 180% and the T/C [15] was 210%. The T/C [16] was 310% and 181%.
Molecule CN(C)P(=O)(N1CC1(C)C)N1CC1(C)C (stereo not drawn) has a T/C [17] of 207%, a T/C [18] of 118% and a T/C [19] of 125%. For the same molecule, the T/C [1] was 127%, the T/C [20] was 272% and the T/C [21] was 108%. For the same molecule, the T/C [14] was 153%.
CCCNP(=O)(N1CC1(C)C)N1CC1(C)C (stereo not drawn) showed a Survivors [22] of 2, a T/C [6] of 363% and a T/C [14] of 144%. The T/C [15] was 162%.
For CNP(=O)(N1CC1(C)C)N1CC1(C)C (stereo not drawn), the T/C [18] was 120%, the T/C [20] was 239% and the T/C [21] was 126%. For the same molecule, the T/C [23] was 151%, the Survivors [22] was 1 and the T/C [24] was 166%. The T/C [25] was 207% and the T/C [14] was 153%.
Work on COCCCNP(=O)(N1CC1(C)C)N1CC1(C)C (stereo not drawn) yielded a Survivors [22] of 1, a T/C [6] of 225% and a T/C [15] of 160%.
CCCCNP(=O)(N1CC1(C)C)N1CC1(C)C (stereo not drawn) showed a T/C [6] of 238% and a T/C [14] of 157%.
For CN1CCN(P(=O)(N2CC2(C)C)N2CC2(C)C)CC1 (stereo not drawn), the T/C [20] was 224% and the T/C [15] was 170%.
For CC1(C)CN1P(=O)(Nc1ccccc1)N1CC1(C)C (stereo not drawn) [PHOSPHINIC ANILIDE DERIVATE], the T/C [6] was 169%.
Work on O=C(O)CCCc1ccc(N(CCCl)CCCl)cc1 [CHLORAMBUCIL] yielded a T/C [26] of 125%, a T/C [27] of 132% and a T/C [28] of 121%.
Work on CCOP(=O)(N1CC1(C)C)N1CC1(C)C (stereo not drawn) yielded a T/C [29] of 144%, a T/C [30] of 272% and a Survivors [22] of 2. For the same molecule, the T/C [8] was 146%, the T/C [31] was 130% and the T/C [32] was 104%. For the same molecule, the T/C [16] was 188% and 119%.
CCNP(=O)(N1CC1(C)C)N1CC1(C)C (stereo not drawn) was tested, and the T/C [6] was 288% and the T/C [14] was 148%.
With CCOC(=O)NP(=O)(N1CC1(C)C)N1CC1(C)C (stereo not drawn) [METUREDEPA] the T/C [33] was 244%.
In the case of CC1(C)CN1P(=O)(N1CCCCC1)N1CC1(C)C (stereo not drawn), the T/C [34] is reported as 132% and the T/C [6] is reported as 218%.
With CN(C)CCCNP(=O)(N1CC1(C)C)N1CC1(C)C (stereo not drawn) the T/C [35] was 170%, the T/C [36] was 231% and the Survivors [11] was 2. The T/C ([15]; 80 mg/kg) was 210% and 172%.
CC1(C)CN1P(=O)(N1CCOCC1)N1CC1(C)C (stereo not drawn) showed a T/C [34] of 160% and a T/C [6] of 247%.
For O=P1(N(CCCl)CCCl)NCCCO1 (stereo not drawn) [CYCLOPHOSPHAMIDE ANHYDROUS], the Survivors [5] was 1, the T/C [14] was 180% and the T/C [16] was 143% and 205%.
Molecule CC1(C)CN1P(=O)(NC1CCCCC1)N1CC1(C)C (stereo not drawn) has a T/C [6] of 106%.
